One block for each compound: values may come before it. The source made the active and inactive calls. The calls are words filed in the database; no cut-off is given here.
Assays:
[1] = Antiproliferative activity against human HepG2 cells assessed as reduction in cell viability by MTT assay; type: functional, cell-based
[2] = Antiproliferative activity against human HMLE cells assessed as reduction in cell viability by MTT assay; type: functional, cell-based
[3] = Antiproliferative activity against human K562 cells assessed as reduction in cell viability by MTT assay; type: functional, cell-based
[4] = AUCt in Sprague-Dawley rat at 25 mg/kg, po measured up to 24 hrs; type: ADME, organism-based; parameters: time < 24 hr, dose 25 mg/kg, route oral; settings: in vivo
Method in brief: (§1)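 Adult male Sprague-Dawley rats were given a single oral dose of 25 mg/kg. Nine blood samples (0.3 mL) were taken over 24 h. n = 3.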

[5] = MRT in Sprague-Dawley rat at 25 mg/kg, po measured up to 24 hrs; type: ADME, organism-based; settings: in vivo; method in brief: as §1
[6] = Half life in Sprague-Dawley rat at 25 mg/kg, po measured up to 24 hrs; type: ADME, organism-based; settings: in vivo; method in brief: as §1
[7] = AUC (0 to infinity) in Sprague-Dawley rat at 25 mg/kg, po measured up to 24 hrs; type: ADME, organism-based; parameters: dose 25 mg/kg, route oral, time infinity; settings: in vivo; method in brief: as §1
[8] = Cmax in Sprague-Dawley rat at 25 mg/kg, po measured up to 24 hrs; type: ADME, organism-based; parameters: dose 25 mg/kg, route oral; settings: in vivo; method in brief: as §1
[9] = Tmax in Sprague-Dawley rat at 25 mg/kg, po measured up to 24 hrs; type: ADME, organism-based; settings: in vivo; method in brief: as §1
HepG2 [10] = test: Blockade of autophagic flux in human HepG2 cells assessed as increase in LC3-2 level at 5 uM after 8 hrs in presence of chloroquine by Western blot analysis; type: functional, cell-based
Method in brief: (§2)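 A549 and HepG2 cells were pretreated with chloroquine (10 μM) or rapamycin (200 nM) for 2 h. Compound was then added at 5 μM for 8 h. LC3 turnover (LC3-II) was detected by Western blot.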

[11] = Cytotoxicity against human HepG2 cells assessed as reduction in cell viability at 5 uM by MTT assay; type: functional
Method in brief: (§3)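 HepG2 cells were exposed to test agent at 5 μM or chloroquine at 50 μM for the indicated times. Viability was measured by MTT assay.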

HepG2 [12] = test: Reduction in lysosomal acidification in human HepG2 cells at 5 uM after 6 hrs by DAPI/lyso tracker red-double staining based confocal microscopic analysis relative to control; type: functional, cell-based
Method in brief: (§4)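 HepG2 cells were incubated at 5 μM (test agent) or 50 μM (chloroquine) for 6 h, then stained with LysoTracker Red. Nuclei were stained with DAPI and cells imaged by confocal microscopy (×63). LysoTracker Red signal was quantified per cell against untreated control.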

A549 [13] = test: Induction of autophagosome accumulation in human A549 cells transfected with EGFP-LC3 assessed as punctate dot formation at 5 uM after 6 hrs by fluorescent microscopic analysis relative to control; type: functional, cell-based
A549 [14] = test: Blockade of autophagic flux in human A549 cells assessed as increase in LC3-2 level at 5 uM after 8 hrs in presence of chloroquine by Western blot analysis; type: functional, cell-based; method in brief: as §2
HepG2 [15] = test: Induction of autophagosome accumulation in human HepG2 cells transfected with EGFP-LC3 assessed as punctate dot formation at 5 uM after 6 hrs by fluorescent microscopic analysis relative to control; type: functional, cell-based
Method in brief: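 HepG2 cells were transfected with an EGFP-LC3 plasmid, then exposed 24 h later to 5 μM or left untreated for 6 h. Cells were imaged by fluorescence microscopy, and EGFP-LC3 puncta per cell were counted in at least 100 cells per group.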

HepG2 [16] = test: Blockade of autophagic flux in human HepG2 cells assessed as increase in LC3-2 level at 5 uM after 8 hrs in presence of rapamycin by Western blot analysis; type: functional, cell-based; method in brief: as §2
A549 [17] = test: Blockade of autophagic flux in human A549 cells assessed as increase in LC3-2 level at 5 uM after 8 hrs in presence of rapamycin by Western blot analysis; type: functional, cell-based; method in brief: as §2
HepG2 [18] = test: Blockade of autophagic flux in human HepG2 cells transfected with mCherry-EGFP-LC3 assessed as punctate dot formation at 5 uM after 6 hrs by DAPI staining-based confocal microscopic analysis; type: functional, cell-based
Method in brief: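 HepG2 cells were transfected with an mCherry-EGFP-LC3 tandem plasmid and treated at 5 μM for 6 h (CQ 50 μM alongside). Imaging was by confocal microscopy with DAPI-stained nuclei. GFP/mCherry double-positive and mCherry single-positive puncta per cell were counted in ≥100 cells per count. Data are the mean of three independent experiments ± SD.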

HepG2 [19] = test: Reduction in lysosomal acidification in human HepG2 cells at 50 uM after 6 hrs by DAPI/lyso tracker red-double staining based confocal microscopic analysis relative to control; type: functional, cell-based; method in brief: as §4
[20] = Cytotoxicity against human HepG2 cells assessed as reduction in cell viability at 50 uM by MTT assay; type: functional; method in brief: as §3

Structure (SMILES): O=C(c1ccc(Cl)cc1)N1C[C@H]2CCCN3CCC[C@@H]([C@H]23)[C@H]1CCCCO
IC50 [1]: > 50 µM

Structure (SMILES): COC(=O)CCC[C@@H]1[C@H]2CCCN3CCC[C@H](CN1C(=O)c1ccc(Cl)cc1)[C@@H]23
IC50 [1]: > 50 µM

Structure (SMILES): COC(=O)CCC[C@@H]1[C@H]2CCCN3CCC[C@H](CN1C(=O)NCCCl)[C@@H]23
IC50 [1]: > 50 µM

Structure (SMILES): CC[C@@]1(O)C(=O)OCc2c1cc1n(c2=O)Cc2cc3c(CN(C)C)c(O)ccc3nc2-1 [TOPOTECAN]
IC50 [2]: 0.75 µM
IC50 [3]: 1.15 µM

Structure (SMILES): O=S(=O)(c1ccc(Cl)cc1)N1C[C@H]2CCCN3CCC[C@@H]([C@H]23)[C@H]1CCCCNCCc1cccc2c1OCO2
IC50 [1]: 5.5 µM

Structure (SMILES): O=S(=O)(c1ccc(Cl)cc1)N1C[C@H]2CCCN3CCC[C@@H]([C@H]23)[C@H]1CCCCNCc1cccc2c1OCO2
IC50 [1]: 3.8 µM

Structure (SMILES): COc1cc(CNCCCC[C@@H]2[C@H]3CCCN4CCC[C@H](CN2C(=O)c2ccc(Cl)cc2)[C@@H]34)cc(OC)c1OC
IC50 [1]: > 20 µM

Structure (SMILES): CC(C)(C)C(=O)N1C[C@H]2CCCN3CCC[C@@H]([C@H]23)[C@H]1CCCCO
IC50 [1]: > 50 µM

Structure (SMILES): COc1cc(NCCCC[C@@H]2[C@H]3CCCN4CCC[C@H](CN2Cc2ccc(Cl)cc2)[C@@H]34)cc(OC)c1OC
IC50 [1]: 6.4 µM

AUC(0-t) at 24 h [4]: 6.1 µM·h
MRT [5]: 10.8 h
half-life [6]: 21.9 h
AUC(0-inf) [7]: 11.7 µM·h
Cmax [8]: 2900 nM
Tmax [9]: 1.8 h
Structure (SMILES): Clc1ccc(CN2C[C@H]3CCCN4CCC[C@@H]([C@H]34)[C@H]2CCCCNCCc2cccc3c2OCO3)cc1
IC50 [1]: 2.6 µM
IC50 [2]: 0.68 µM
IC50 [3]: 1.09 µM

Structure (SMILES): COC(=O)CCC[C@@H]1[C@H]2CCCN3CCC[C@H](CN1C(=O)N(CCCl)N=O)[C@@H]23
IC50 [1]: 38.3 µM

Structure (SMILES): COC(=O)CCC[C@@H]1[C@H]2CCCN3CCC[C@H](CN1S(=O)(=O)c1ccc(Cl)cc1)[C@@H]23
IC50 [1]: 15.8 µM

AUC(0-t) at 24 h [4]: 10.8 µM·h
MRT [5]: 11.6 h
half-life [6]: 13 h
AUC(0-inf) [7]: 13.3 µM·h
Cmax [8]: 4900 nM
Tmax [9]: 1.6 h
Structure (SMILES): COc1cc(CNCCCC[C@@H]2[C@H]3CCCN4CCC[C@H](CN2Cc2ccc(Cl)cc2)[C@@H]34)cc(OC)c1OC
IC50 [1]: 1.7 µM
Activity (HepG2 [10]): Active
Activity [11]: 50%
Activity (HepG2 [12]): Active
Activity (A549 [13]): Active
Activity (A549 [14]): Active
Activity (HepG2 [15]): Active
Activity (HepG2 [16]): Active
IC50 [2]: 0.55 µM
Activity (A549 [17]): Active
Activity (HepG2 [18]): Active
IC50 [3]: 1.03 µM

Structure (SMILES): COc1cc(NCCCC[C@@H]2[C@H]3CCCN4CCC[C@H](CN2S(=O)(=O)c2ccc(Cl)cc2)[C@@H]34)cc(OC)c1OC
IC50 [1]: 7.9 µM

Structure (SMILES): COC(=O)CCC[C@@H]1[C@H]2CCCN3CCC[C@H](CN1C(=O)C(C)(C)C)[C@@H]23
IC50 [1]: > 50 µM

Structure (SMILES): CCN(CC)CCCC(C)Nc1ccnc2cc(Cl)ccc12 (configuration not stated) [CHLOROQUINE]
Activity (HepG2 [19]): Active
Activity [20]: 50%

Structure (SMILES): Clc1ccc(CN2C[C@H]3CCCN4CCC[C@@H]([C@H]34)[C@H]2CCCCNc2cccc3c2OCO3)cc1
IC50 [1]: 10.6 µM

AUC(0-t) at 24 h [4]: 5.7 µM·h
MRT [5]: 9.1 h
half-life [6]: 11.2 h
AUC(0-inf) [7]: 6.8 µM·h
Cmax [8]: 2700 nM
Tmax [9]: 1.2 h
Structure (SMILES): Clc1ccc(CN2C[C@H]3CCCN4CCC[C@@H]([C@H]34)[C@H]2CCCCNCc2cccc3c2OCO3)cc1
IC50 [1]: 2.6 µM
IC50 [2]: 0.64 µM
IC50 [3]: 1.14 µM

Structure (SMILES): OCCCC[C@@H]1[C@H]2CCCN3CCC[C@H](CN1Cc1ccc(Cl)cc1)[C@@H]23
IC50 [1]: 9.3 µM

Structure (SMILES): O=S(=O)(c1ccc(Cl)cc1)N1C[C@H]2CCCN3CCC[C@@H]([C@H]23)[C@H]1CCCCO
IC50 [1]: 28.8 µM

Structure (SMILES): O=C(c1ccc(Cl)cc1)N1C[C@H]2CCCN3CCC[C@@H]([C@H]23)[C@H]1CCCCNCc1cccc2c1OCO2
IC50 [1]: 16.5 µM

Structure (SMILES): O=C(c1ccc(Cl)cc1)N1C[C@H]2CCCN3CCC[C@@H]([C@H]23)[C@H]1CCCCNCCc1cccc2c1OCO2
IC50 [1]: > 20 µM
